Values after ≈ are worked out from the molar mass of the structure shown.
Tests used:
Klebsiella pneumoniae = experiment: Antibacterial activity against Klebsiella pneumoniae 700603 by microdilution assay; assay type: functional
Outline: (§1)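 Broth microdilution per CLSI recommendations, using a fresh culture in cation-adjusted Mueller-Hinton broth (CA-MHB) and a starting inoculum of 10^6 cells; the MIC is the value read.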

Staphylococcus aureus [1] = experiment: Antibacterial activity against Staphylococcus aureus SA-1 expressing NorA pump by microdilution assay
[2] = Cytotoxicity against mouse J774 cells assessed as cell viability at 10 uM after 24 hrs by MTT assay relative to control; assay type: cell-based; conditions: J774 cells, read-out: Activity
Outline: (§2)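 Murine J774 macrophages are exposed for 24 h to compound at 10 or 30 µM, then given 0.2 mg/mL MTT for 1 h. The reaction is stopped with DMSO and OD read at 570 nm; viability is metabolic activity as % of control. The number of independent experiments is given per value.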

Staphylococcus aureus [3] = experiment: Antibacterial activity against Staphylococcus aureus ATCC 25923 by microdilution assay; assay type: functional
Outline: (§3)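 Broth microdilution MIC per CLSI recommendations, fresh culture in cation-adjusted Mueller-Hinton broth, starting inoculum 10^6 cells.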

Acinetobacter lwoffii [4] = experiment: Antibacterial activity against Acinetobacter lwoffii ATCC 17925 by microdilution assay; assay type: functional; outline: as §1
Escherichia coli [5] = experiment: microbe, parasite or virus in culture; conditions: ATCC 25922
[6] = Cytotoxicity against mouse J774 cells assessed as cell viability at 30 uM after 24 hrs by MTT assay relative to control; assay type: cell-based; conditions: J774 cells, read-out: Activity; outline: as §2
Escherichia coli [7] = experiment: Antibacterial activity against Escherichia coli L8058.1 harboring ANT2'-1A by microdilution assay; assay type: functional; outline: as §3
Staphylococcus aureus [8] = experiment: Antibacterial activity against methicillin-resistant Staphylococcus aureus ATCC 33592 by microdilution assay; assay type: functional; outline: as §3
Pseudomonas aeruginosa [9] = experiment: Antibacterial activity against Pseudomonas aeruginosa PA406 harboring triABC deletion mutant by microdilution assay; assay type: functional; outline: as §3
Pseudomonas aeruginosa [10] = experiment: Antibacterial activity against Pseudomonas aeruginosa FO3 harboring AAC6'-2A by microdilution assay; assay type: functional; outline: as §3
Pseudomonas aeruginosa [11] = experiment: Antibacterial activity against Pseudomonas aeruginosa ATCC 27853 by microdilution assay; assay type: functional; outline: as §1
Pseudomonas aeruginosa [12] = experiment: Antibacterial activity against Pseudomonas aeruginosa PA22 harboring surexp MexXY by microdilution assay; assay type: functional; outline: as §3
Acinetobacter lwoffii [13] = experiment: Antibacterial activity against Acinetobacter lwoffii AI.88-483 harboring APH3'-6A by microdilution assay; assay type: functional; outline: as §3
Escherichia coli [14] = experiment: Antibacterial activity against Escherichia coli PAZ505H8101 harboring AAC6'-1B by microdilution assay; assay type: functional; outline: as §3

Compound	MIC (Klebsiella pneumoniae)	MIC (Staphylococcus aureus [1])	viability at 24 h, 10 µM [2]	MIC (Staphylococcus aureus [3])	MIC (Acinetobacter lwoffii [4])	MIC (Escherichia coli [5])	viability at 24 h, 30 µM [6]	MIC (Escherichia coli [7])	MIC (Staphylococcus aureus [8])	MIC (Pseudomonas aeruginosa [9])	MIC (Pseudomonas aeruginosa [10])	MIC (Pseudomonas aeruginosa [11])	MIC (Pseudomonas aeruginosa [12])	MIC (Acinetobacter lwoffii [13])	MIC (Escherichia coli [14])
CCCCCCCO[C@@H]1[C@@H](N)[C@@H](O[C@H]2[C@H](O)[C@@H](O)[C@H](N)C[C@@H]2N)O[C@H](CN)[C@H]1O	> 128 µg/mL	> 128 µg/mL	77.5%	> 128 µg/mL	64 µg/mL (≈ 152 µM)	> 128 µg/mL	70.2%	> 128 µg/mL	> 128 µg/mL	> 128 µg/mL	> 128 µg/mL	> 128 µg/mL	> 128 µg/mL	> 128 µg/mL	> 128 µg/mL
CCCCCCCCO[C@@H]1[C@@H](N)[C@@H](O[C@H]2[C@H](O)[C@@H](OCCCCCCCC)[C@H](N)C[C@@H]2N)O[C@H](CN)[C@H]1O	8 µg/mL (≈ 14.6 µM)	1 µg/mL (≈ 1.83 µM)	91.3%	1 µg/mL (≈ 1.83 µM)	2 to 4 µg/mL (≈ 3.66 to 7.32 µM)	4 µg/mL (≈ 7.32 µM)	65.1%	4 µg/mL (≈ 7.32 µM)	2 µg/mL (≈ 3.66 µM)	2 µg/mL (≈ 3.66 µM)	8 µg/mL (≈ 14.6 µM)	2 µg/mL (≈ 3.66 µM)	8 µg/mL (≈ 14.6 µM)	128 µg/mL (≈ 234 µM)	2 to 4 µg/mL (≈ 3.66 to 7.32 µM)
CCCCCCCCCO[C@@H]1[C@@H](N)[C@@H](O[C@H]2[C@H](O)[C@@H](O)[C@H](N)C[C@@H]2N)O[C@H](CN)[C@H]1OCCCCCCCCC	16 to 32 µg/mL (≈ 27.8 to 55.7 µM)	4 µg/mL (≈ 6.96 µM)	–	4 µg/mL (≈ 6.96 µM)	4 to 8 µg/mL (≈ 6.96 to 13.9 µM)	4 to 8 µg/mL (≈ 6.96 to 13.9 µM)	–	8 µg/mL (≈ 13.9 µM)	4 µg/mL (≈ 6.96 µM)	8 to 16 µg/mL (≈ 13.9 to 27.8 µM)	8 to 16 µg/mL (≈ 13.9 to 27.8 µM)	8 to 16 µg/mL (≈ 13.9 to 27.8 µM)	8 to 16 µg/mL (≈ 13.9 to 27.8 µM)	32 µg/mL (≈ 55.7 µM)	4 to 8 µg/mL (≈ 6.96 to 13.9 µM)
CCCCCCCCCCO[C@@H]1[C@@H](N)[C@@H](O[C@H]2[C@H](O)[C@@H](OCCCCCCCCCC)[C@H](N)C[C@@H]2N)O[C@H](CN)[C@H]1O	16 µg/mL (≈ 26.5 µM)	1 µg/mL (≈ 1.66 µM)	85.5%	1 µg/mL (≈ 1.66 µM)	2 µg/mL (≈ 3.32 µM)	2 µg/mL (≈ 3.32 µM)	14.5%	128 µg/mL (≈ 212 µM)	1 to 2 µg/mL (≈ 1.66 to 3.32 µM)	8 µg/mL (≈ 13.3 µM)	4 µg/mL (≈ 6.63 µM)	4 µg/mL (≈ 6.63 µM)	4 µg/mL (≈ 6.63 µM)	64 µg/mL (≈ 106 µM)	8 µg/mL (≈ 13.3 µM)
GENTAMICIN	4 to 8 µg/mL	–	–	0.25 to 0.5 µg/mL	< 0.25 µg/mL	–	–	64 µg/mL	1 µg/mL	< 0.25 µg/mL	> 128 µg/mL	1 µg/mL	4 µg/mL	2 µg/mL	1 µg/mL
NC[C@@H]1O[C@H](O[C@H]2[C@@H](O)[C@H](O[C@@H]3[C@@H](O)[C@H](N)C[C@H](N)[C@H]3O[C@H]3O[C@H](CN)[C@@H](O)[C@H](O)[C@H]3N)O[C@@H]2CO)[C@H](N)[C@@H](O)[C@@H]1O [FRAMYCETIN]	4 to 8 µg/mL (≈ 6.51 to 13 µM)	0.5 to 1 µg/mL (≈ 0.813 to 1.63 µM)	–	1 to 2 µg/mL (≈ 1.63 to 3.25 µM)	< 0.25 µg/mL	2 µg/mL (≈ 3.25 µM)	–	1 µg/mL (≈ 1.63 µM)	> 128 µg/mL	2 to 4 µg/mL (≈ 3.25 to 6.51 µM)	128 µg/mL (≈ 208 µM)	64 µg/mL (≈ 104 µM)	32 to 64 µg/mL (≈ 52.1 to 104 µM)	64 to 128 µg/mL (≈ 104 to 208 µM)	4 µg/mL (≈ 6.51 µM)
NC[C@H]1O[C@H](O[C@H]2[C@H](O)[C@@H](OCc3ccc4ccccc4c3)[C@H](N)C[C@@H]2N)[C@H](N)[C@@H](OCc2ccc3ccccc3c2)[C@@H]1O	–	–	–	–	–	–	75.7%	–	–	–	–	–	–	–	–
NC[C@H]1O[C@H](O[C@H]2[C@H](O)[C@@H](O)[C@H](N)C[C@@H]2N)[C@H](N)[C@@H](O)[C@@H]1O [NEAMINE]	32 µg/mL (≈ 99.3 µM)	8 µg/mL (≈ 24.8 µM)	–	16 to 32 µg/mL (≈ 49.6 to 99.3 µM)	0.5 µg/mL (≈ 1.55 µM)	32 µg/mL (≈ 99.3 µM)	–	32 µg/mL (≈ 99.3 µM)	> 128 µg/mL	64 µg/mL (≈ 199 µM)	> 128 µg/mL	> 128 µg/mL	> 128 µg/mL	> 128 µg/mL	> 128 µg/mL
CCCCCCCO[C@@H]1[C@@H](O)[C@H](O[C@H]2O[C@H](CN)[C@@H](O)[C@H](O)[C@H]2N)[C@@H](N)C[C@H]1N	> 128 µg/mL	> 128 µg/mL	84.3%	> 128 µg/mL	64 µg/mL (≈ 152 µM)	> 128 µg/mL	71.3%	> 128 µg/mL	> 128 µg/mL	> 128 µg/mL	> 128 µg/mL	> 128 µg/mL	> 128 µg/mL	> 128 µg/mL	> 128 µg/mL

— ChEMBL document CHEMBL4265973, “Broad-spectrum antibacterial amphiphilic aminoglycosides: A new focus on the structure of the lipophilic groups extends the series of active dialkyl neamines” (Eur J Med Chem, 2018)
